Test results reported in PubChem BioAssay.
The other results are listed elsewhere or left out. A number with no mark means an inactive call. Activity calls are given as the source filed them.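 Rule for the calls, unless noted: active = mean activation over triplicate wells above the hit cutoff derived from the earlier primary screen (cut at about 11% in these data); inactive = the rest.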

Legend:
[1] = target: Oxysterols receptor LXR-beta (Homo sapiens) (UniProt P55055); experiment: nonspecific reporter activation via LXR – cell-based, luminescence, HEK293, H. contortus campaign, counter-screen for hcDAF-12 agonist project, confirmation (AID 743027;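 active = mean percent activation of the reporter above a cutoff set as the average over tested compounds plus their standard deviation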); conditions: HEK293 Gal4-LXR tk-luc reporter, 24 h, at 6.8 µM, active compounds read high, normalized: DMSO 0%, positive control 100%
Chain of Oxysterols receptor LXR-beta (Homo sapiens) (P55055 whole entry, looked up, the tested form may be a part): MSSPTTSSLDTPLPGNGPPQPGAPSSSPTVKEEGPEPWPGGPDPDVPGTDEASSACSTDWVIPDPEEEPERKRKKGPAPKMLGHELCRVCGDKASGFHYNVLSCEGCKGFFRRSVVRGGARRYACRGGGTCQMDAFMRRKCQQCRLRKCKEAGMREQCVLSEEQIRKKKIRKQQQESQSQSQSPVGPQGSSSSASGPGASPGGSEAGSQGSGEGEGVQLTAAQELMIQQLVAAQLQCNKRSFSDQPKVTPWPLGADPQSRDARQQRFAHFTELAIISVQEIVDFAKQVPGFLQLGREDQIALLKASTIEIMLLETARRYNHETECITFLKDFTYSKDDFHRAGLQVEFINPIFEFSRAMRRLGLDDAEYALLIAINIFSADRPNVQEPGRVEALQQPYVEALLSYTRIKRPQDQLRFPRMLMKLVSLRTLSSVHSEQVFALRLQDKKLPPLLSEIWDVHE
Procedure, shortened: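 Assay system: Gal4-LXR and tk-luc reporter transfected HEK293 cells; Compound: 6.8 µM single dose; Times: one-day compound treatment at 37 °C; Technique: One-Glo luciferase luminescence; Read-out basis: % activation relative to DMSO and positive-control wells; Benchmarks: DMSO low control, positive-control high control; Repeats: three replicates per compound.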

[2] = system: Nuclear hormone receptor DAF-12 (Haemonchus contortus); experiment: hcDAF-12 luciferase reporter activation, retest – cell-based, luminescence, HEK293, lit1-tk-luc, triplicate, confirmation (AID 743032;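 active = mean activation across triplicate tests above the threshold derived from the earlier primary screen, cut at about 5.5% in these data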;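 note: 0% = DMSO only wells and 100% = 3 µM Δ7-dafachronic acid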); conditions: HEK293 hcDAF-12 lit1-tk-luc reporter, at 6.8 µM, active compounds read high, % of Δ7-dafachronic acid response
[3] = system: DAF-12 nuclear receptor (Heterodera glycines), GAL4-LBD fusion; experiment: hgDAF-12 GAL4 fusion reporter activation, retest – cell-based, luminescence, HEK293, GAL4-LBD fusion, confirmation (AID 743050); conditions: HEK293 GAL4-hgDAF12 luciferase reporter, agonist mode; at 6.8 µM; active compounds read high; percent of butyrate response;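 note: 0% = DMSO low control and 100% = 2 mM sodium butyrate high control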
[4] = target: Oxysterols receptor LXR-beta (Homo sapiens) (UniProt P55055); experiment: nonspecific reporter activation via LXR – cell-based, luminescence, HEK293, H. glycines campaign, counter-screen for hgDAF-12 agonist project, confirmation (AID 743051;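 active = mean activation of the triplicate above a set limit carried over from the primary screen, none filed active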); conditions: HEK293 Gal4-LXR luciferase reporter, 24 h; at 6.8 µM; active compounds read high
Procedure, shortened: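 System: HEK293 cells with Gal4-LXR and tk-luc reporter. Compound dosing: single nominal test compound dose of 6.8 µM. Timing: 3 h cell plating, then 24 h compound exposure at 37 °C. Detection: One-Glo luminescence after 15 min. Read-out basis: percent activation relative to median DMSO and positive-control wells. Benchmarks: DMSO low control, 0.68% final.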

Row | SMILES | activation [1] | activation [2] | activation [3] | activation [4]
1 | CC(C#N)OC(=O)c1cccnc1SCC(=O)Nc1ccc2c(c1)OCO2 (centres undefined) | 0.05% | 5.55% | – | –
2 | O=[N+]([O-])c1ccc2oc(-c3cccc(O)c3)nc2c1 | 1.82% | 20% (active) | – | –
3 | CN1CCN(c2ccc(NC(=O)c3ccc4c(c3)OCCO4)cc2Cl)CC1 | 1.56% | 6.28% (active) | 9.5% | 0.88%
4 | CC1C/C(=N/NC(=O)c2cccs2)CC(C)(C)C1 (centres undefined) | – | – | 4.24% | 0.21%
5 | CS(=O)(=O)N1CCc2nc(-c3ccccc3)sc2C1 | – | – | 10.3% | 0.56%
6 | O=C(Nc1ccccc1)Nc1nc2ccccc2s1 | 1.95% | 9.44% (active) | 20.4% (active) | 1.06%
7 | Cc1ccc(SCCSc2ncccn2)cc1 | 1.19% | 7.13% (active) | 14.6% (active) | 0.89%
8 | Cn1c(=NC(=O)c2ccco2)sc2cccc(F)c21 | 1.46% | 15% (active) | 22.9% (active) | 0.76%
9 | Cc1ccc(-n2cc3ccc([N+](=O)[O-])cc3n2)cc1 | 2.14% | 6.7% (active) | 22.6% (active) | 0.97%
10 | CC(=O)Nc1cccc(C(=O)OCC(=O)c2ccc3c(c2)OCO3)c1 | 1.92% | 8.03% (active) | 16.6% (active) | 1.1%
11 | Cn1c(NC(=O)c2ccccc2)nc2ccccc21 | 1.51% | 16.7% (active) | 19.1% (active) | 0.86%
12 | COc1ccc2nc(-c3ccccn3)ccc2c1 | 1.86% | 11.8% (active) | 16.7% (active) | 1.05%
13 | Cc1ccc(NC(=O)c2cc3ccccc3o2)cc1 | 1.5% | 7.27% (active) | 22% (active) | 0.74%
14 | Brc1ccc2nc(N3CCCC3)sc2c1 | 0.77% | 5.13% | 12.5% (active) | 0.64%
15 | Oc1ccccc1-c1cc(-c2ccc(Cl)cc2)n[nH]1 | 1.85% | 14.7% (active) | 29.5% (active) | 1.15%
16 | O=C(Nc1cccc(O)c1)c1ccc(C(=O)c2ccccc2)o1 | – | – | 12.2% (active) | 0.51%
17 | Oc1cccc2ccc(/C=C/c3ccc(Br)s3)nc12 | 1.05% | 13.8% (active) | 15.8% (active) | 0.56%
18 | O=C(Nc1ccn(Cc2ccccc2)n1)c1cccc(F)c1 | 1.66% | 7.02% (active) | 15.6% (active) | 0.7%
19 | Nc1ccc(C(=O)Nc2ccccc2N)cc1 | 1.14% | 9.52% (active) | 85.4% (active) | 0.48%
20 | CCOC(=O)c1cn[nH]c1NC(=S)Nc1ccccc1 | 1.51% | 4.78% | 15.6% (active) | 1.01%
21 | OC(c1ccccc1)c1nc(-c2cnc3ccccc3c2)cs1 (centres undefined) | 1.85% | 6.14% (active) | 26.4% (active) | 0.98%
22 | Cc1ccnc(Nc2nc3ccccc3s2)n1 | 1.72% | 18.5% (active) | 15% (active) | 1.12%
23 | Clc1ccc(Nc2ccc3ccccc3n2)cc1 | 2.07% | 15% (active) | 28.6% (active) | 1.31%
24 | Brc1ccccc1C1N=C(c2ccccc2)NO1 (centres undefined) | 1.08% | 11.3% (active) | 19.6% (active) | 0.87%
25 | O=C(Nc1ncccc1O)c1ccc(C(=O)c2ccccc2)cc1 | 1.21% | 8.51% (active) | 84.2% (active) | 0.71%
26 | Cc1cc(OCc2cc(C(=O)NCc3cc(C(C)C)no3)no2)cc(C)c1Cl | 0.91% | 7.69% (active) | 20.9% (active) | 0.62%
27 | O=C(NC(=S)NC1CCCCC1)c1ccc(Cl)cc1 | – | – | 11.3% (active) | 0.45%
28 | Cc1cc(N=Nc2ccc3ccccc3c2)ccc1O | 1.85% | 8.43% (active) | 24.5% (active) | 1.16%
29 | O=C(NC(=O)c1ccccc1)Nc1ccccc1O | 1.94% | 13.2% (active) | 19.6% (active) | 1.13%
